Data taken from ChEMBL document CHEMBL3769360, “Phthalimido-thiazoles as building blocks and their effects on the growth and morphology of Trypanosoma cruzi” (Eur J Med Chem, 2016).

Assays:
Trypanosoma cruzi [1] = assay: Trypanocidal activity against epimastigote form of Trypanosoma cruzi Dm28c after 11 days by neubauer chamber method; type: functional; details: 264 h
Trypanosoma cruzi [2] = assay: Trypanocidal activity against trypamostigote form of Trypanosoma cruzi Y infected in African green monkey Vero cells after 24 hrs by neubauer chamber method; type: functional, organism-based
Procedure, shortened: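 Y strain trypomastigotes harvested from Vero cell supernatants, 4 × 10^5 cells/well, compounds in triplicate, benznidazole as positive control. Incubated 24 h at 37 °C, 5% CO2. Motile parasites counted in a Neubauer chamber; untreated wells = 100%. IC50 by nonlinear regression over at least seven concentrations.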

[3] = Cytotoxicity against BALB/c mouse splenocytes assessed as highest non-toxic concentration causing >90 % incorporation of [3H]-thymidine after 24 hrs by beta counting method; type: cell-based, Splenocyte; details: read-out: MNTD90
Procedure, shortened: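 BALB/c mouse splenocytes at 5 × 10^6 cells/well in RPMI-1640 with 10% inactivated FBS. Compounds were dissolved in DMSO (10 mg/mL stock) and serially diluted to 1.0, 5.0, 10, 25, 50 and 100 (final), in triplicate. Controls were saponin and medium with DMSO. 3H-thymidine was added, then 24 h at 37 °C, 5% CO2, and beta counting. Untreated = 100%; >90% incorporation counted as nontoxic.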

[4] = Selectivity index, ratio of MNTD90 for cytotoxicity against BALB/c mouse splenocytes to IC50 for trypamostigote form of Trypanosoma cruzi Y infected in African green monkey Vero cells; type: toxicity, cell-based; details: read-out: Selectivity Index
[5] = Lipophilicity, log P of compound; type: physicochemical; details: octanol/water

| SMILES | IC50 (Trypanosoma cruzi [1]) [µM] | IC50 (Trypanosoma cruzi [2]) [µM] | MNTC at 24 h [3] [µM] | selectivity ratio [4] | logP [5] |
| --- | --- | --- | --- | --- | --- |
| O=C1c2ccccc2C(=O)N1Nc1nc(-c2ccc([N+](=O)[O-])cc2)cs1 | 13.3 | 84.9 | 2.7 | – | – |
| O=C1c2ccccc2C(=O)N1C/C=N/N=c1\scc(-c2ccc(Cl)cc2)n1-c1ccccc1 | 10.6 | 18.4 | 211 | – | – |
| O=C1c2ccccc2C(=O)N1C/C=N/N=c1\scc(-c2ccc3ccccc3c2)n1-c1ccccc1 | 11.9 | 0.5 | 205 | 410 | – |
| O=C1c2ccccc2C(=O)N1C/C=N/N=c1\scc(-c2ccc([N+](=O)[O-])cc2)n1-c1ccccc1 | 12.2 | 3.2 | 207 | 64.6 | – |
| O=C1c2ccccc2C(=O)N1Nc1nc(-c2ccc(F)cc2)cs1 | 26.5 | 52.1 | 2.9 | – | – |
| O=C1c2ccccc2C(=O)N1Nc1nc(-c2ccc(-c3ccccc3)cc2)cs1 | 4 | 27.5 | 252 | – | 5.66 |
| O=C1c2ccccc2C(=O)N1C/C=N/N=c1\scc(-c2ccc(Cl)c(Cl)c2)n1-c1ccccc1 | – | – | 197 | – | – |
| O=C1c2ccccc2C(=O)N1C/C=N/N=c1/[nH]c(CCl)cs1 | 85.7 | 2.2 | 73.7 | 33.5 | – |
| O=C1c2ccccc2C(=O)N1Nc1nc(-c2ccc(Cl)cc2Cl)cs1 | 10.1 | 22.7 | 12.8 | – | – |
| Cc1ccc(-c2csc(NN3C(=O)c4ccccc4C3=O)n2)cc1 | 70.4 | 107 | 14.9 | – | – |
| O=C1c2ccccc2C(=O)N1C/C=N/N=c1\scc(-c2ccc(Br)cc2)n1-c1ccccc1 | – | 9.7 | 96.6 | – | – |
| O=C1c2ccccc2C(=O)N1Nc1nc(-c2ccc(Cl)c(Cl)c2)cs1 | 69.3 | 88.8 | 2.6 | – | – |
| COc1ccc(-c2cs/c(=N\N=C\CN3C(=O)c4ccccc4C3=O)n2-c2ccccc2)cc1 | – | 10 | 213 | – | – |
| Cc1sc(NN2C(=O)c3ccccc3C2=O)nc1-c1ccc(Br)cc1 | 13.9 | 38.2 | 2.4 | – | – |
| Cc1ccc(-c2cs/c(=N\N=C\CN3C(=O)c4ccccc4C3=O)n2-c2ccccc2)cc1 | 57.8 | 33.3 | 221 | – | – |
